Among all 310,000 compounds or so, about 2,800 (0.9%) were called active.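 Rule for the calls: active = B-score of the integrated calcium signal more than 4 SD below the library mean, with starting fluorescence not abnormally high; inactive = the rest.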 The list comes from a sample in which actives are over-represented; it also holds similar structures and randomly drawn compounds.
assay: enhancers of RGS4 function in calcium signaling – cell-based, HEK293 M3R inducible RGS4, calcium flux, primary screen (AID 463111); conditions: HEK293 M3R/inducible RGS4, carbachol calcium flux Fluo4, at 10 µM; hits give low values;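 for B-score: negative B-score means reduced calcium response which marks RGS4 activation or potentiation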
How it was run: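 test system = M3R-expressing HEK293 line, RGS4 induced by doxycycline | probe or stimulus = carbachol at ECmax as muscarinic agonist stimulus | timing = dye loading 30 min 37 °C, buffer rest 30 min RT | signal = calcium dye Fluo4 fluorescence | evaluation = B score from integrated fluorescence ratio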

| Compound | B-score |
| --- | --- |
| Cc1ccc(OCCCn2c(=O)oc3ccccc32)cc1 | inactive |
| N#CC1(C#N)C(C(=O)C23CC4CC(CC(C4)C2)C3)C12CCOCC2 (stereo not given) | inactive |
| Cc1cccc2c1-c1sc(C(=O)NCCCN3CCc4ccccc4C3)cc1CO2 | -7.27 (active) |
| CCCC(=O)NC(Nc1ccccc1OC)C(Cl)(Cl)Cl (stereo not given) | inactive |
| COc1ccc(CN(C)C(=O)Cc2c[nH]c3ccccc23)c(OC)c1OC | inactive |
| O=C(CCCCCn1c(=S)[nH]c2cc3c(cc2c1=O)OCO3)N1CCN(c2ccc(F)cc2)CC1 | inactive |
| CN(C)CCOC(=O)C(c1ccccc1)C1(O)CCCC1 (stereo not given) | inactive |
| CN(C)S(=O)(=O)N1CCC(Oc2cccc(C(=O)NCCCC3CCCC3)c2)CC1 | -7.71 (active) |
| CNC(=O)c1ccsc1NC(=O)c1ccc(S(=O)(=O)N2CCOCC2)cc1 | inactive |
| Cc1nn(Cc2ccc(C(=O)N3N=C(C(F)F)CC3(O)C(F)F)cc2)c(C)c1[N+](=O)[O-] (stereo not given) | inactive |
| Cc1ccc(/C=C(\C#N)C(=O)Nc2cccc3ncccc23)o1 | inactive |
| CCCOc1ccc(C(=O)C(CCC(CNCC)C(=O)c2ccc(OCCC)cc2)CNCC)cc1 (stereo not given) | -8.07 (active) |
| CNC(=O)COc1ccc(S(=O)(=O)Nc2ccccc2)cc1 | inactive |
| O=C(NCCN1CCOCC1)c1ccc(/C=C2\Sc3ccccc3N(Cc3ccc(F)cc3)C2=O)cc1 | inactive |
| O=C(NCCc1ccccn1)c1cc(C(=O)C2CCCCC2)c[nH]1 | inactive |
| COc1ccc(-c2csc3ncnc(N4CCN(S(=O)(=O)c5ccccc5C#N)CC4)c23)cc1 | inactive |
| CCN1C(=O)/C(=C2/Sc3ccccc3N2CCCS(=O)(=O)O)SC1=S | inactive |
| Cc1ccc(OCCCCN2CCCCC2)c(Br)c1 | -7.76 (active) |
| C=CCn1c(=O)c(C(=O)NCc2ccc3c(c2)OCO3)c(O)c2ccccc21 | inactive |
| Cc1oc(C(N)=O)cc1COc1ccc(C(N)=O)cc1 | inactive |
| CC(=O)c1ccc(S(=O)(=O)Nc2ccc(C(=O)NCC(c3ccccc3)N(C)C)cc2)cc1 (stereo not given) | inactive |
| Cc1ccc(OC(=O)c2ccccc2C(=O)OCC(F)(F)C(F)F)cc1 | inactive |
| COC(=O)c1cc2nc(-c3ccccc3)cc(C(F)(F)F)n2n1 | inactive |
| CN(C)CCOC1c2ccccc2-c2ccccc21 | inactive |

| Compound | B-score |
| --- | --- |
| O=C(N/N=C/c1cccc(OCc2ccccc2)c1)c1ccc(Br)o1 | -7.35 (active) |
| Nc1nnc(SCC(=O)NC2CCCc3ccccc32)s1 (stereo not given) | inactive |
| CCCCOc1ccc(C(C)(O)CCN2CCOCC2)cc1 (stereo not given) | inactive |
| O=C(CCCOc1ccc(Cl)cc1Cl)NNC(=O)C1CCC1 | inactive |
| COc1ccccc1C(=O)N/C(=C/c1ccc2c(c1)OCO2)C(=O)Nc1cccc(C(=O)O)c1 | inactive |
| O=C(Cc1ccccc1)NNC1CC(=O)N(c2ccc(Br)cc2)C1=O (stereo not given) | inactive |
| O=C(CSCc1ccc(Br)cc1)Nc1ccc(S(=O)(=O)N2CCCCCC2)cc1 | inactive |
| COc1cccc(NC(=O)N2C3CCCC2CC(NC(C)=O)C3)c1 (stereo not given) | inactive |
| C=CCn1c(SCC(=O)Nc2nc3ccccc3s2)nnc1-c1ccccc1O | inactive |
| CCC1CCCCN1CCCNC(=O)Cn1nc(-c2ccccc2)ccc1=O (stereo not given) | inactive |
| O=C(c1ccc(F)c(S(=O)(=O)N2CCOCC2)c1)N(CCc1ccccc1)Cc1ccccc1 | inactive |
| CCCCCCCCCCOC(=O)Cn1c(COc2cccc(OC)c2)[n+](C)c2ccccc21 | inactive |
| CC(C)c1ccc(NC(=O)Cn2ncc3ccccc32)cc1 | inactive |
| CN(C)S(=O)(=O)c1cccc(-c2nn(-c3ccccc3)cc2/C=C2\SC(=S)N(CC(=O)O)C2=O)c1 | inactive |
| Cc1ccc(NC(=O)COc2ccc(/C=C3/NC(=O)NC3=O)cc2)cc1 | inactive |
| FC(F)(F)c1cccc(-c2nc(COc3ccc(Cl)cc3Cl)no2)c1 | -7.64 (active) |
| COc1ccc(CNC(=O)C(c2ccc(O)cc2)N(Cc2ccco2)C(=O)c2snc(C(N)=O)c2N)cc1 (stereo not given) | inactive |
| Cc1ccc(C)c(NC2=NCC(=O)N2c2ccc3c(c2)OCCO3)c1 | inactive |
| CN(C)CCCN(C(=O)c1ccc(S(=O)(=O)N2CCCCCC2)cc1)c1nc2cc3c(cc2s1)OCCO3 | -7.42 (active) |
| CC(C)Cn1c(N2CCN(C(=O)/C=C/c3ccccc3)CC2)nc2ccccc21 | inactive |
| Cc1nn(C)cc1N1C(=O)c2cccc3c(N)ccc(c23)C1=O | -8.92 (active) |
| Cc1cc([N+](=O)[O-])ccc1NC1CCCC1 | inactive |
| CCOC(=O)N1CCN(C(=O)c2nn(-c3ccc(C)cc3)c(=O)c3c2c2ccccc2n3C)CC1 | inactive |
| Cc1ccc(C)c(N2CCN(C(=O)CCc3nc4ccccc4[nH]3)CC2)c1 | inactive |

| Compound | B-score |
| --- | --- |
| COc1ccc(C(CC(=O)c2ccccc2)S(=O)(=O)c2ccccc2)cc1 (stereo not given) | inactive |
| N[C@@H](Cc1ccccc1)C(=O)N1CCOCC1 | inactive |
| N=c1c2c3c(sc2ncn1N)CCCCC3 | inactive |
| S=c1[nH]nc(-c2ccc(Cl)cc2)n1CC1CCCO1 (stereo not given) | -8.73 (active) |
| OC(CN=c1sc2ccccc2n1CC(O)COc1ccccc1)COc1ccccc1 (stereo not given) | -10.8 (active) |
| Cc1ccc(C)c(N2CCN(C(=O)CCCCn3c(=O)[nH]c4ccccc4c3=O)CC2)c1 | inactive |
| COC(=O)c1sc(-c2ccc(C(C)(C)C)cc2)cc1NC(=O)/C=C/C(=O)O | -8.52 (active) |
| CN(CC1CCCO1)S(=O)(=O)c1ccc(C(=O)Nc2ccc([N+](=O)[O-])cc2)cc1 (stereo not given) | inactive |
| COc1ccc(Cl)cc1NC(=O)CCS(=O)(=O)c1cc2c(cc1C)NC(=O)CO2 | -7.02 (active) |
| COc1ccc(/C=C(\C#N)c2c[nH]c3ccccc23)cc1 | -9.16 (active) |
| COc1cccc(C(=O)Nc2cccnc2)c1OC | inactive |
| COc1ccccc1NC(=O)CCCc1c[nH]c2ccccc12 | inactive |
| Cc1cccc(-c2nc(Nc3ccc(O)cc3)c3ccccc3n2)c1 | -8.56 (active) |
| O=C(O)CC(SCC(=O)Nc1ccc(Br)cc1)C(=O)O (stereo not given) | inactive |
| Cc1cc2c(cc1S(=O)(=O)CCC(=O)NCc1ccccc1)OCC(=O)N2 | inactive |
| Cc1cccc(C)c1NC(=O)C1(C)c2cccc[n+]2CC(=O)N1Cc1cccs1 (stereo not given) | inactive |
| CC1Cc2ccccc2N1CC(=O)Nc1ccc2c(c1)OC(F)(F)O2 (stereo not given) | inactive |
| COc1ccc(/C=C(/NC(=O)c2ccc(C)cc2)c2nc3ccccc3[nH]2)cc1OC | inactive |
| CC(NCCc1ccc(S(N)(=O)=O)cc1)C(=O)NCc1ccccc1 (stereo not given) | inactive |
| O=C(NCc1ccco1)/C(=C/c1cccc([N+](=O)[O-])c1)NC(=O)c1ccco1 | inactive |
| C/C=C(\C)C(=O)N1CC2(CC(c3cccc(NC(=O)CCCCC)c3)=NO2)C[C@@H]1C(N)=O (stereo not given in full) | inactive |
| Cc1c(NS(=O)(=O)c2ccc(NC3CCCC3)c([N+](=O)[O-])c2)c(=O)n(-c2ccccc2)n1C | inactive |
